# Experimental data as given in PMC2673089 (Journal of pharmaceutical sciences, 2008).
# How the values were obtained:
# rat CYP1A2 = target: T1, rat CYP1A2 (Rattus norvegicus, UniProt P04799); assay: Metabolism by recombinant rat CYP1A2 Supersomes; format: in vitro ADME
# T1 sequence (P04799 1-513): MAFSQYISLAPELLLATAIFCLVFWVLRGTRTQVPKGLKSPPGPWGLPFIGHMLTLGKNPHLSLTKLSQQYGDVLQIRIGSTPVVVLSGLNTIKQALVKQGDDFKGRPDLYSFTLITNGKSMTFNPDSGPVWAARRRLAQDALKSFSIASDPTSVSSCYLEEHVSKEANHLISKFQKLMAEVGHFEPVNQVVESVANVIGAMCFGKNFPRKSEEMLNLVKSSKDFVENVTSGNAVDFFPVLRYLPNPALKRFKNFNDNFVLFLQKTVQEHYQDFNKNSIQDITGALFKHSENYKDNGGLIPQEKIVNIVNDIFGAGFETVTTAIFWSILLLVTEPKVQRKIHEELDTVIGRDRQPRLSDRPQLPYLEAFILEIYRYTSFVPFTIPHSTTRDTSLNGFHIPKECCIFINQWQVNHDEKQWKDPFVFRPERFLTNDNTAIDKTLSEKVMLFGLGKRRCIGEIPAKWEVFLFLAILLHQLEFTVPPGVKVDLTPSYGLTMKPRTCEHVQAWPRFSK
# Caco-2 monolayers = assay: Bidirectional transport and verapamil inhibition across Caco-2 monolayers; format: in vitro ADME
# rat CYP2D1 = target: T2, rat CYP2D1 (Rattus norvegicus, UniProt P10633); assay: Metabolism by recombinant rat CYP2D1 Supersomes; format: in vitro ADME
# T2 sequence (P10633 1-504): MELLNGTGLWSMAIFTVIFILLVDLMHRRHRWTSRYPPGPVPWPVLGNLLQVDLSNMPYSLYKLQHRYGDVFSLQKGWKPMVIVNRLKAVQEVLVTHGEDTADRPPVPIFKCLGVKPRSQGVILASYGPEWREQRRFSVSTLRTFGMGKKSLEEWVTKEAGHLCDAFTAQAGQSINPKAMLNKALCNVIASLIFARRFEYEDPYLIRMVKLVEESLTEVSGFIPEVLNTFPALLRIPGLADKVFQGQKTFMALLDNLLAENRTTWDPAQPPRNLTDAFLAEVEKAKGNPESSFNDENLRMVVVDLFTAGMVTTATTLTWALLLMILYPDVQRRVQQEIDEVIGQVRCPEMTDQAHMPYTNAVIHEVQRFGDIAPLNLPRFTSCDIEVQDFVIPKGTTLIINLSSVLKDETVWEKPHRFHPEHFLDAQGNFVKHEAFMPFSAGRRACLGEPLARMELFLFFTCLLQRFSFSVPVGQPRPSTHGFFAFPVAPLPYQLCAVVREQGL
# [1] = tested on: extracellular levels of DA in the nucleus accumbens (NAc); assay: Intracerebral microdialysis of NAc dopamine; format: in vivo, Sprague–Dawley rats; conditions: for maximal increase of DA: NAc dialysate; for time DA levels remained significantly elevated above basal: post hoc p < 0.05
# Procedure, shortened: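 CMA/12 probe (2 mm) was perfused with aCSF at 1 μL/min. Dialysate was collected over 10-min periods to 360 min. DA by HPLC-ECD, as % of mean of four basal samples. Repeated-measures ANOVA, Dunnett vs time zero.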
# NET = conditions: read-out: NET Ki; mean ± SEM; cited from earlier work
# muscarinic M1 receptors = conditions: read-out: M1 Ki; mean ± SEM; cited from earlier work
# [2] = tested on: pooled male Sprague–Dawley rat liver microsomes; assay: Metabolism in pooled male rat liver microsomes; format: in vitro ADME
# [3] = tested on: pooled human liver microsomes; assay: Metabolism in pooled human liver microsomes; format: in vitro ADME
# DAT = conditions: read-out: DAT Ki; mean ± SEM; cited from earlier work
# SERT = conditions: read-out: SERT Ki; mean ± SEM; cited from earlier work
# human CYP2E1 = human CYP2E1 (Homo sapiens, UniProt P05181); assay: Metabolism by recombinant human CYP2E1 Supersomes; format: in vitro ADME
# human CYP2C19 = human CYP2C19 (Homo sapiens, UniProt P33261); assay: Metabolism by recombinant human CYP2C19 Supersomes; format: in vitro ADME
# rat CYP3A1 = target: T3, rat CYP3A1 (Rattus norvegicus, UniProt P04800); assay: Metabolism by recombinant rat CYP3A1 Supersomes; format: in vitro ADME
# T3 sequence (P04800 1-504): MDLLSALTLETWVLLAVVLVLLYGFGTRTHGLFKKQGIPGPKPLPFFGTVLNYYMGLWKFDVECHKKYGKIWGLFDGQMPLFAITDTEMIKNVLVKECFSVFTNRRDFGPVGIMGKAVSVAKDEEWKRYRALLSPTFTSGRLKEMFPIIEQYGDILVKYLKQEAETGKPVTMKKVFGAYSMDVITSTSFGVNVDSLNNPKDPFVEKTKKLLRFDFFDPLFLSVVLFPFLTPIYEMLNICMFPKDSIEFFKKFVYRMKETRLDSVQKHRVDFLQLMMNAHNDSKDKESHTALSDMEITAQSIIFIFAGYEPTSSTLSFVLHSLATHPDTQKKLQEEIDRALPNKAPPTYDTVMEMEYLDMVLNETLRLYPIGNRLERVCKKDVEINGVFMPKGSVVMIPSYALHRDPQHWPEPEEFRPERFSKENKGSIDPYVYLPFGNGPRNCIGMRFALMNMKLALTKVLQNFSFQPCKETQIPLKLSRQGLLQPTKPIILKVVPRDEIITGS
# [4] = 0.1 mM, absence of verapamil, mean ± SD (n = 3)
# Sequence of human CYP2E1 (P05181 whole entry): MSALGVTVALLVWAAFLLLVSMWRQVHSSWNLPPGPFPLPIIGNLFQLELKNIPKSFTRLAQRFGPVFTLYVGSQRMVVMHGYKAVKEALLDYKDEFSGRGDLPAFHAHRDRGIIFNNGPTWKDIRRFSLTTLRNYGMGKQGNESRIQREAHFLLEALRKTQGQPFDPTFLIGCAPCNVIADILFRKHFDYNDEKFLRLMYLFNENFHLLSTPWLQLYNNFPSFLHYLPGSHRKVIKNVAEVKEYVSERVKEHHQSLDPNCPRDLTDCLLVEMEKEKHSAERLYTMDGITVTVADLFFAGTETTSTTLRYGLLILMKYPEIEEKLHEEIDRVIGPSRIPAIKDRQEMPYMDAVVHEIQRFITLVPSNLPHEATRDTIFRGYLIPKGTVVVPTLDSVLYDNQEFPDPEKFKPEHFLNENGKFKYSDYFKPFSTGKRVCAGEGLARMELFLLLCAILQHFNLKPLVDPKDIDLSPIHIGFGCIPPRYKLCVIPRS
# Sequence of human CYP2C19 (P33261 whole entry): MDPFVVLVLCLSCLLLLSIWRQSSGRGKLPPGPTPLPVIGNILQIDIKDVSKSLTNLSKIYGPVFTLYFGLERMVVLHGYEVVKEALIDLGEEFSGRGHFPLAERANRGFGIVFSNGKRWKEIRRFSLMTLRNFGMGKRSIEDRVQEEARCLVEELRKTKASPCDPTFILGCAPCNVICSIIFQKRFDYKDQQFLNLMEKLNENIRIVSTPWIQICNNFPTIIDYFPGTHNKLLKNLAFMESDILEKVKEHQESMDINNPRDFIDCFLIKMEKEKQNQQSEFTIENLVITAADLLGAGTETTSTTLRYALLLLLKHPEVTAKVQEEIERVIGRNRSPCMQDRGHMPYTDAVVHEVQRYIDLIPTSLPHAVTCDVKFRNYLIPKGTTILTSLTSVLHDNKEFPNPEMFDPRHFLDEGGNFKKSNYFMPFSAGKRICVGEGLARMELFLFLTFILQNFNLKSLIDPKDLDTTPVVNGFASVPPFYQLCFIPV
smiles,measurement,setting,value
"CC(C)[C@@H](N)CN1C2CCC1CC(OC(c1ccc(F)cc1)c1ccc(F)cc1)C2 (stereo partly drawn) [GA2-50, N-((R)-2″-amino-3″-methyl-n-butyl)-3α-[(bis-4′-fluorophenyl)methoxy]tropane]",Intrinsic Clearance,"rat CYP1A2; Rat CYP 1A2 50 pmol/mL, 4 μM",0.06 ± 0.01 (d) microliters per minute per picomole of P450
same,Substrate disappearance after 60 min incubation vs control,"rat CYP1A2; rat CYP1A2, 10 μM, 50 pmol/mL P450, p < 0.05",statistically significant disappearance
same,Permeability relative to JHW 025,Caco-2 monolayers,> 4 fold
same,Efflux Ratio,"Caco-2 monolayers; 0.1 mM, Papp(B-A)/Papp(A-B)",8.3
same,Papp A-B,Caco-2 monolayers; [4],1.37 ± 0.08 × 10^−6 cm/s
same,Papp B-A,Caco-2 monolayers; [4],11.36 ± 1.41 × 10^−6 cm/s
same,Enhancement ratio of A-B transport by verapamil,Caco-2 monolayers; verapamil 200 μM,3.4
same,Intrinsic Clearance,"rat CYP2D1; Rat CYP 2D1 50 pmol/mL, 4 μM",0.11 ± 0.02 (c) microliters per minute per picomole of P450
same,Substrate disappearance after 60 min incubation vs control,"rat CYP2D1; rat CYP2D1, 10 μM, 50 pmol/mL P450, p < 0.05",statistically significant disappearance
same,maximal DA elevation relative to basal,[1]; 5 mg/kg i.v.,1.6 fold
same,time of maximal DA increase postdose,[1]; 5 mg/kg i.v.,20 min
same,maximal increase of DA,[1]; 5 mg/kg i.v.,159 % of the basal values
same,time DA levels remained significantly elevated above basal,[1]; 5 mg/kg i.v.,up to 1 h
same,maximal DA elevation relative to basal,[1]; 10 mg/kg i.v.,2.7 fold
same,time of maximal DA increase postdose,[1]; 10 mg/kg i.v.,30 min
same,maximal increase of DA,[1]; 10 mg/kg i.v.,274 % of the basal values
same,time DA levels remained significantly elevated above basal,"[1]; 10 mg/kg i.v., whole 6 h experiment",≥ 6 h
same,effect on cocaine-induced DA elevation,"[1]; GA2-50 + cocaine, 5 mg/kg of each i.v., simultaneous administration",did not have significant effect on the DA elevation induced by cocaine
same,Ki,NET,2130 ± 160 nM
same,Ki,muscarinic M1 receptors,4020 ± 592 nM
same,Intrinsic Clearance,"[2]; Pooled male RLM 0.8 mg/mL, 4 μM, mean ± SD n = 3",5.96 ± 0.56 microliters per minute per milligram of protein
same,Intrinsic clearance in pooled male RLM relative to HLM,[2]; higher in rat than in human liver microsomes,1.9 fold
same,"Intrinsic clearance, fold lower than 4′,4″-diCl BZT","[2]; pooled male rat liver microsomes, comparator values ref 26",3.6 fold
same,Intrinsic Clearance,"[3]; Pooled HLM 0.8 mg/mL, 4 μM, mean ± SD n = 3",3.17 ± 1.18 microliters per minute per milligram of protein
same,"Intrinsic clearance, fold lower than 4′,4″-diCl BZT","[3]; pooled human liver microsomes, comparator values ref 26",4.0 fold
same,Ki,DAT,56.4 ± 9.6 nM
same,Ki,SERT,3870 ± 135 nM
same,Intrinsic Clearance,"human CYP2E1; Human CYP 2E1 50 pmol/mL, 4 μM","0.09 ± 0.02 (c,d) microliters per minute per picomole of P450"
same,Substrate disappearance after 60 min incubation vs control,"human CYP2E1; human CYP2E1, 10 μM, 50 pmol/mL P450, p < 0.05",statistically significant disappearance
same,Intrinsic Clearance,"human CYP2C19; Human CYP 2C19 50 pmol/mL, 4 μM",0.10 ± 0.01 (c) microliters per minute per picomole of P450
same,Substrate disappearance after 60 min incubation vs control,"human CYP2C19; human CYP2C19, 10 μM, 50 pmol/mL P450, p < 0.05",statistically significant disappearance
same,Intrinsic Clearance,"rat CYP3A1; Rat CYP 3A1 50 pmol/mL, 4 μM","0.09 ± 0.02 (c,d) microliters per minute per picomole of P450"
same,Substrate disappearance after 60 min incubation vs control,"rat CYP3A1; rat CYP3A1, 10 μM, 50 pmol/mL P450, p < 0.05",statistically significant disappearance
